Hits are enriched below; roughly 7.1% of the tested compounds scored in any of these assays.
bCat KO growth = primary screen for growth suppressors in beta-catenin knockout HCT116 cells (colon tumor, human). viability, % at 10 µM. HCT116 beta-catenin knockout viability, CellTiter-Glo, 60 h; active compounds read low. 140,000 compounds, 1.5% hits. AID 818, 2007;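 active = viability at or under a set limit, the compound median less 4 SD, cut at about 6% in these data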;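 also: 0% = Hyamine 1622 control at 20 µM and 100% = untreated cell control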
Lung fibro prol = antiproliferative effect on LL 47 fibroblasts – human, LL 47 cells, CellTiter-Glo luminescence, primary screen | 85,000 compounds, 1.1% hits | viability, % at 10 µM | LL 47 human lung fibroblast viability, ATP luminescence; active compounds read low | AID 719, 2007;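 active = viability at or below 50% in the single dose screen; inactive = viability above 50%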;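 also: compound exposure lasted 72 h before the ATP readout; 100% = median luminescence of untreated cell-only wells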
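Material: human lung fibroblast line LL 47, low passage; Evaluation: viability percentage against median untreated-cell control; Buffer or medium: 15% FBS in IMEM; Incubation: 72 h compound exposure at 37 °C after overnight plating; Dosing: 0.1% DMSO in all compound wells; Measured by: CellTiter-Glo luminescence.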
HUVEC inhibit = inhibitors of HUVEC proliferation, primary screen, cell-based, 384-well; CellTiter-Glo luminescence, 72 h; active compounds read low; viability, % at 10 µM (by protocol); 86,000 compounds, 1.1% hits; AID 648, 2007;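 active = viability at or below 30%; inactive = viability above 30%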;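 also: 100% = median luminescence of DMSO-only cell control wells on each plate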
HCT116 PTEN-null = growth suppression of PTEN-null HCT116, primary screen, cell-based, CellTiter-Glo; HCT116 PTEN-null viability, 60 h; active compounds read low; viability, % at 10 µM; 140,000 compounds, 1.2% hits; AID 827, 2007;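 active = viability at or below a set limit, 4 SD under the median of all tested compounds, cut at about 3.7% in these data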;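 also: PTEN knockout HCT116 line with beta catenin targeted HCT116 as companion control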
H69AR growth 86K = proliferation blockers of H69AR lung cancer cells, primary screen, cell-based, human, 86K library; H69AR lung tumor viability, ATP luminescence, 72 h; active compounds read low; viability, % at 10 µM; 85,000 compounds, 6% hits; AID 598, 2007;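 active = viability at or below 40%; inactive = viability above 40%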;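 also: multidrug resistant small cell line overexpressing MRP-1 efflux transporter; 100% = mean luminescence of untreated control wells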
Cav3 T inh = Cav3.2 calcium influx blockers – cell-based, Fluo-4 calcium fluorescence, FDSS, MLSMR library, primary screen; Voltage-dependent T-type calcium channel subunit alpha-1H (Homo sapiens), O95180; Cav3.2-expressing cells; active compounds read low; B-score at 10 µM; 100,000 compounds, 4% hits;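 active = single-dose well whose peak fluorescence ratio is a statistical outlier from its plate by either plate-standardised score or position-corrected B-score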
Target sequence (O95180 whole entry, looked up): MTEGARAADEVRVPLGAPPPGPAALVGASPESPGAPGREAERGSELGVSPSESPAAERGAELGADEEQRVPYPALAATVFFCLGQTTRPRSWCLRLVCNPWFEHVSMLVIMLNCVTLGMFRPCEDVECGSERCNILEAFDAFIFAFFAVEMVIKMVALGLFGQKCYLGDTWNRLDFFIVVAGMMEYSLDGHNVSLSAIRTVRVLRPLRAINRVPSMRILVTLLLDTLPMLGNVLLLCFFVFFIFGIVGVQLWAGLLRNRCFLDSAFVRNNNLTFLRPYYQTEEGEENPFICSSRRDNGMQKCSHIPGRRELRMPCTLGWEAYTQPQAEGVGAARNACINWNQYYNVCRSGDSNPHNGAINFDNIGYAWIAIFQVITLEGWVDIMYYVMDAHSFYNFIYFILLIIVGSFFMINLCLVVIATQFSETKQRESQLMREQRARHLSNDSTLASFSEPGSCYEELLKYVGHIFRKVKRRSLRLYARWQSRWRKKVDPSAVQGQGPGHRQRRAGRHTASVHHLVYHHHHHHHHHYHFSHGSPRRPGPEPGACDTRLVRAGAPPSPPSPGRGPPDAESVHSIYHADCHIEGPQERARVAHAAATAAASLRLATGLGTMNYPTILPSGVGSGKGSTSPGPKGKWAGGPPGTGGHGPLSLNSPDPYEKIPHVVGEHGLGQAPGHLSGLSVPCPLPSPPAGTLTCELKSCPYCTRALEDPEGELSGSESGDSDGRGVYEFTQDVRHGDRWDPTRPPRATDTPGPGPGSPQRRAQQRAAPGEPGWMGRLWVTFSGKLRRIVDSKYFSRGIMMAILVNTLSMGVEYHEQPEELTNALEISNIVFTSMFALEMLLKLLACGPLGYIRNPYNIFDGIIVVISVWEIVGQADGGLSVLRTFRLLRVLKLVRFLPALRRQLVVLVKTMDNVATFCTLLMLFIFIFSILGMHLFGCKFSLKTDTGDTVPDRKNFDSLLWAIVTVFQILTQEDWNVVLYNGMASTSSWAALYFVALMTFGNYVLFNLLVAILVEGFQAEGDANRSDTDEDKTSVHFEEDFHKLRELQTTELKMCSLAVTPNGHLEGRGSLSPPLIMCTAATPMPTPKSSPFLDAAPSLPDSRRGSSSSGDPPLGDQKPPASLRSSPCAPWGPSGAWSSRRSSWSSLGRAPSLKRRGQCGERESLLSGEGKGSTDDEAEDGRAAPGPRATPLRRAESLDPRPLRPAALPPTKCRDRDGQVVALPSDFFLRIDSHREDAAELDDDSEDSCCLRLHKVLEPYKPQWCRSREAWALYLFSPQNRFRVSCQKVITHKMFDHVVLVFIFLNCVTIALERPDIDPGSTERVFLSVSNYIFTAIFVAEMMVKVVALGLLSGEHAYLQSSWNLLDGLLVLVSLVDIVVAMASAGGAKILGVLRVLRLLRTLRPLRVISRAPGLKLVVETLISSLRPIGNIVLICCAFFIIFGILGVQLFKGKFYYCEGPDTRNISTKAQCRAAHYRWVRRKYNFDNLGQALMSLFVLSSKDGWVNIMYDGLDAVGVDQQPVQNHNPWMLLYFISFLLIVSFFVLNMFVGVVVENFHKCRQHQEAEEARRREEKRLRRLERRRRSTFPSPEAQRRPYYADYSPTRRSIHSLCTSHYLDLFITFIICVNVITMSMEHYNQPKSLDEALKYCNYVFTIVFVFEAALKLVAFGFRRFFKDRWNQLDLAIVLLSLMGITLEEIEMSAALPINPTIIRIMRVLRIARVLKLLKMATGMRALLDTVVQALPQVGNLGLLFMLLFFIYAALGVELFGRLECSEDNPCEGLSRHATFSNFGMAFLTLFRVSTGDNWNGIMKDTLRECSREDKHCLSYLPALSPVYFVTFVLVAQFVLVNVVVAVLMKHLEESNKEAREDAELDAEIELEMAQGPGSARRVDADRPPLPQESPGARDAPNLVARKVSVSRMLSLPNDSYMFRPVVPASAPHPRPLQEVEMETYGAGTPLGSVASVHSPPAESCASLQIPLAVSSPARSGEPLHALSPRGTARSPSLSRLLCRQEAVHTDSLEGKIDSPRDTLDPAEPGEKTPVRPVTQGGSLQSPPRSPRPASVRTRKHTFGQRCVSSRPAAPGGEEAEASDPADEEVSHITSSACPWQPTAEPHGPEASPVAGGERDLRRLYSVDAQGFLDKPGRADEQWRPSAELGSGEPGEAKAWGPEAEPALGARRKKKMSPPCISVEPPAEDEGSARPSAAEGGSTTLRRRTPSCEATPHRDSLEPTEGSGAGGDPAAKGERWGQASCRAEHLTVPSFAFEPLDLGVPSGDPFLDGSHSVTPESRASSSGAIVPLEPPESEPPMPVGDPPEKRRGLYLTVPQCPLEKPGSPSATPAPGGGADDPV
Active calls of the source: *; . = no result given.

SMILES	bCat KO growth	Lung fibro prol	HUVEC inhibit	HCT116 PTEN-null	H69AR growth 86K	Cav3 T inh
FC(F)(F)c1nnc2c(Sc3ccccc3)nc3ccc(Cl)cc3n12	3.6*	.	.	4	.	0.16
Cc1cc(C(=O)Nc2nc3ccc(S(C)(=O)=O)cc3s2)c(C)o1	80	46*	94	88	51	-2.3
CN(Cc1ccccc1)C(NC(=O)c1ccccc1)C(Cl)(Cl)Cl (stereo not drawn)	100	.	.	112	.	-5.7*
O=C(CSc1nnc(C2COc3ccccc3O2)o1)N1CCOCC1 (stereo not drawn)	98	93	82	102	112	-0.15
CCS(=O)(=O)n1nc(NCc2cccc(OC)c2)nc1NCc1cccc(OC)c1	84	103	85	78	.	-4.2*
O=C(c1ccc(Cl)cc1)C(Cn1cncn1)C(Sc1ccccc1)c1ccccc1 (stereo not drawn)	5.6*	.	.	5	.	-1.8
Cc1nn(C)c(C(=O)N/N=C/c2ccc(C(F)(F)F)cc2)c1[N+](=O)[O-]	93	.	.	96	.	.
N#C/C(=C\c1cn(CCOc2ccccc2)c2ccccc12)C(=O)NCC1CCCO1 (stereo not drawn)	81	.	.	80	.	-4.4*
CC(C)(C)N(NC(=O)Nc1ccc(F)cc1)C(=O)c1ccccc1	96	.	.	89	.	.
COc1ccccc1N1CCN(C(=O)c2oc3ccc(F)cc3c2C)CC1	61	.	.	51	.	.
Cc1csc(NC(=O)C2CCCN(S(=O)(=O)c3ccc(Br)s3)C2)n1 (stereo not drawn)	27	104	107	49	71	.
COc1ccccc1C(=O)ON=C1c2ccccc2-c2ccccc21	99	.	.	90	.	.
O=C(NC1CCCCC1)c1cc([N+](=O)[O-])[nH]n1	90	.	.	81	.	.
CCOC(=O)N1CCN(C(=O)CSCC(=O)Nc2nc(-c3ccccc3)cs2)CC1	85	101	82	91	89	-2.7
O=C(Cn1c(=O)n(Cc2ccc3c(c2)OCO3)c(=O)c2ccccc21)N1CCCc2ccccc21	74	83	76	83	87	-7.1*
CC1(C)Cc2c(C#N)c(NCc3ccco3)nc(-c3ccco3)c2CO1	72	76	50	75	20*	-0.75
CCOc1ccc(C2=Nn3c(nnc3-c3ccccn3)SC2)cc1	83	94	95	91	30*	0.94
Cc1nn(-c2ccccc2)c2c1C(c1ccncc1)C(C#N)=C(N)O2 (stereo not drawn)	86	.	.	94	.	0.69
CCC(=O)N1c2ccc(S(=O)(=O)CCC(=O)NCc3cccs3)cc2CC1C (stereo not drawn)	82	90	76	82	30*	0.19
Nc1ccc(Nc2nc(-c3ccncc3)cs2)cc1	52	75	71	45	37*	1.1
O=C(Oc1ccccc1)c1cccc2cccnc12	3.3*	36*	87	1.7*	0.8*	0.035
CSc1ccc(NC(=O)N2CC=C(n3c(=O)[nH]c4ccccc43)CC2)cc1	38	.	.	29	.	.
CC(C)C[C@H]1C(=O)N2CCC[C@H]2[C@]2(O)O[C@](NC(=O)C3C=C4c5cccc6[nH]c(Br)c(c56)C[C@H]4N(C)C3)(C(C)C)C(=O)N12 (stereo partly drawn)	.	.	.	.	.	-5.6*
O=c1cc(-c2ccccc2Cl)oc2c(NS(=O)(=O)c3cccs3)ccc(O)c12	.	.	.	.	.	-2.7
COc1ccc(S(=O)(=O)Nc2cc(Cl)ccc2OC)cc1	19	52	39	18	19*	-1.9
SMILES	bCat KO growth	Lung fibro prol	HUVEC inhibit	HCT116 PTEN-null	H69AR growth 86K	Cav3 T inh
CCOc1cccc(NC(=O)C2CC(=O)NC(=Nc3ccccc3)S2)c1 (stereo not drawn)	105	89	96	100	86	-4.9*
O=C(CSc1nc2ccccc2c(=O)n1-c1ccccc1Cl)Nc1cccc(S(=O)(=O)N2CCOCC2)c1	91	.	.	87	.	.
CCCCCOC(=O)Cn1c(=O)oc2ccccc21	89	101	98	100	98	0.43
Cc1ccc(S(=O)(=O)N/N=C/c2cccn2-c2ccc(Cl)cc2)cc1	89	.	.	89	.	-4.3*
CCCCCCCC(=O)Nc1ccc(C(=O)N/N=C/c2cccc([N+](=O)[O-])c2)cc1	1.5*	.	.	1.7*	.	-0.29
Cc1ccc(Cl)cc1NC(=O)CC(O)(C(F)(F)F)C(F)(F)F	23	59	48	16	4.5*	-2.7*
Cc1ccc(NC2=C(Cl)C(=O)OC2OC(=O)c2ccco2)cc1 (stereo not drawn)	86	92	65	91	33*	-0.41
O=C(c1ccccc1C(=O)N1CCN(c2ccccc2F)CC1)N1CCN(c2ccccc2F)CC1	68	99	88	67	97	-3.9*
O=c1[nH]c2cc3c(cc2cc1CN(CCc1ccccc1)Cc1nnnn1CC1CCCO1)OCO3 (stereo not drawn)	73	98	95	69	59	-0.085
CN1CCN(C(=O)c2cn(C)c3ccc(S(=O)(=O)N(C)C4CCCCC4)cc3c2=O)CC1	94	96	108	91	100	-0.23
CCC(CC)C1C(C#N)=C(N)Oc2n[nH]c(C)c21 (stereo not drawn)	54	80	67	75	13*	-0.23
COc1ccc(Cl)cc1NC(=O)C1CSC(c2ccncc2)=N1 (stereo not drawn)	69	78	84	73	30*	-0.74
CC(C)Oc1ccccc1C1CC(=O)Nc2cc3c(cc21)OCO3 (stereo not drawn)	9	62	45	12	20*	-0.17
COc1c(Cl)cc(Cl)cc1C(=O)Nc1ccc(C(=O)O)cc1	98	.	.	89	.	.
COCCOC(=O)C(C#N)c1nc2ccccc2nc1N1CCCC1 (stereo not drawn)	97	.	107	97	78	0.6
COc1ccc(CN(C(=O)Cc2cccs2)C(C(=O)NC2CCCC2)c2ccncc2)cc1 (stereo not drawn)	90	.	.	87	.	-3.3
CCCCCn1cnc2c(sc3nc4c(cc32)CSC(C)(C)C4)c1=O	88	.	.	97	.	.
CCCCOc1ccc(-c2cc(C(=O)NNC(=S)NCC)c3ccccc3n2)cc1	1.6*	.	.	1.8*	.	0.15
O=C1OC(Nc2ccc3c(c2)OCO3)c2ccccc21 (stereo not drawn)	16	49*	56	14	16*	0.5
Cc1nc(NS(=O)(=O)c2ccc(Br)cc2)c2c3c(sc2n1)CCC3	87	99	78	85	100	-4.6*

Screening results as filed in PubChem BioAssay.
